Most compounds without a hit are left out; they make up all but 2.3% or so of the library.
TRPC4 agonist = TRPC4 (mouse) channel activation; HEK293 TRPC4beta/mu-opioid, Fluo4 calcium fluorescence; hits give high values; 310,000 tested, 0.49% active; Q9QUQ5; B-score at 10 µM;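 active means B-score above 5 SD of library B-scores, and initial fluorescence ratio not above library mean plus 5 SD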;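 further: positive B-score marks a calcium rise read as TRPC4 activation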
Target sequence (Q9QUQ5 whole entry, looked up): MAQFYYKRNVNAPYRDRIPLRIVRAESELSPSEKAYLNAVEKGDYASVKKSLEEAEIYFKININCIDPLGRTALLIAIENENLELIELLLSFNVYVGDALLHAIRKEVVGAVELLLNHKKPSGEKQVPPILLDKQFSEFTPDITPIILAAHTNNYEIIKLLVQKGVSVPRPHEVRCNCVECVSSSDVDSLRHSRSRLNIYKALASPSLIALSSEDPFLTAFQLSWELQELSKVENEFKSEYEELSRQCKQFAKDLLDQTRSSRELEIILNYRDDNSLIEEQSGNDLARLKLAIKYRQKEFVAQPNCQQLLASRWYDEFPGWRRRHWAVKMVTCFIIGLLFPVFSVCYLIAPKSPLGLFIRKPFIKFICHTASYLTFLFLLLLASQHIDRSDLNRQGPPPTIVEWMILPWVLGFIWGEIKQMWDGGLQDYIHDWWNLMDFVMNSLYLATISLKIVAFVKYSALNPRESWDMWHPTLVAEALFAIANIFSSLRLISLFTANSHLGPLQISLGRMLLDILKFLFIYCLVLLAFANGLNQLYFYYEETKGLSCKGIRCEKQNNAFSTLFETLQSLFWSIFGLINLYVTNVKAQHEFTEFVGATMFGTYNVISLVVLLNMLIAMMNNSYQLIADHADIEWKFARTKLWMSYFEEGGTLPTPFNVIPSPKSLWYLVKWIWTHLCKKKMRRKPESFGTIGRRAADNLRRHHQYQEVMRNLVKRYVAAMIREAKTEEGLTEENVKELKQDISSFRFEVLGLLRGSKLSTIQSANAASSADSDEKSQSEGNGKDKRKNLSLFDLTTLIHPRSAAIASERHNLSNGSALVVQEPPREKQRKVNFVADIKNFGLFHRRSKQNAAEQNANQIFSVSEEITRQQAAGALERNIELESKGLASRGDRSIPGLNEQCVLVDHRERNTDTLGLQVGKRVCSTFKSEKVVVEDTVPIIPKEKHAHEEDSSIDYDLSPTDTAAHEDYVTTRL
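Incubation: 45 min room-temperature Fluo4 loading, 110 s read / System: HEK293 cells stably co-expressing mouse TRPC4beta and mu-opioid receptor / Signal: Fluo4 fluorescence, kinetic / Control set: buffer (low) and maximal DAMGO (high) / Measure: integrated baseline-normalised fluorescence ratio, converted to per-well B score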
TRPC6 act = activators of mouse TRPC6 channel. 310,000 tested, 0.13% active. Q61143. HEK293-TRPC6 membrane potential dye fluorescence; hits give high values. B-score at 10 µM;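 active means B-score of the integrated fluorescence ratio above library mean plus 3 SD, and starting fluorescence ratio within library mean plus 5 SD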;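 further: higher score means more depolarization so channel activation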
TRPC4 inh = inhibitors of mouse TRPC4 channel. B-score at 10 µM. Q9QUQ5. HEK293 TRPC4beta/mu-opioid, DAMGO-evoked Fluo4 calcium flux; hits give low values. AID 2247. 300,000 tested, 0.39% active;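 active means B-score over 3 SD under the library average, no early fluorescence shift, positive overall ratio signal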
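System: stable TRPC4beta/mu-opioid receptor HEK293 cells; Dosing: single-point compound dosing; Measured by: Fluo4 Ca2+ flux fluorescence; Read-out basis: per-well B score of integrated baseline-normalized Fluo4 ratio.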
TRPC6 inh = blocks the mouse TRPC6 cation channel. Q61143. HEK293-TRPC6, membrane potential dye, ACh-evoked depolarization; hits give low values. B-score at 10 µM. 310,000 tested, 1.1% active. AID 2553;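 active means B-score under library mean minus 3 SD, initial fluorescence not abnormally high, positive integrated signal ratio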;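 further: B-score derived from integrated fluorescence ratio over the kinetic read; more negative B-score means stronger inhibition of depolarization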
TRPC4 potent = TRPC4 (mouse) allosteric potentiation. Q9QUQ5. HEK293 TRPC4beta/mu-opioid, DAMGO EC20, Fluo-4 Ca2+ flux; hits give high values. B-score at 10 µM. 310,000 tested, 0.42% active. AID 2227;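 active means B-score of calcium response area above 5 SD of library B-scores, with initial fluorescence ratio within 5 SD of library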;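 further: B-score of integrated fluorescence ratio over time as area under calcium response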
HEK293 MPD ctr = parental HEK293 nonspecific activity of TRPC6 modulators; shares compounds with TRPC6 inh; membrane potential dye fluorescence; membrane potential signal change, % at 10 µM; 2,400 tested, 51% active;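 active means membrane potential signal moves up or down beyond 5 SD from buffer-only wells, on both duplicate plates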
HEK293 MPD ctr 2 = second check of TRPC6 modulator effects in parental HEK293 cells; membrane potential dye fluorescence; after compound, maximal acetylcholine stimulation; shares compounds with TRPC6 inh; AID 488926; inhibition, % at 10 µM; 2,400 tested, 14% active;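 active means membrane potential signal drops by more than 5 SD from the mean control signal, in both duplicate plates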;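 further: plate controls were acetylcholine ECmax control wells for no effect and buffer only wells for full effect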
TRPC4 ctr mod = tests whether TRPC6 modulators also affect mouse TRPC4 | shares compounds with TRPC6 inh | HEK293 TRPC4/mu-opioid, membrane potential fluorescence | percent change from control (negative = decrease, positive = increase), % at 10 µM | 2,400 tested, 69% active;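 active means membrane potential signal moved up or down beyond 5 SD of buffer control wells, in both duplicate plates, actives on both sides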;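 further: plate controls were assay buffer wells for no effect and DAMGO maximal-effect wells for full effect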
TRPC4 ctr inh 2 = second selectivity test of TRPC6 modulators against mouse TRPC4. inhibition, % at 10 µM. AID 488928. shares compounds with TRPC6 inh. HEK293 TRPC4/mu-opioid, membrane potential dye fluorescence; stimulated with maximal-effect DAMGO. 2,400 tested, 55% active;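 active means drop in membrane potential signal beyond 5 SD of the control wells in both duplicate plates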;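 further: TRPC4 counter screen for TRPC6 hits run under conditions tuned for TRPC6 not TRPC4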
TRPC6 inh conf = mouse TRPC6 inhibitor confirmation. shares compounds with TRPC6 inh. HEK293-TRPC6, membrane potential dye, ACh-evoked depolarization. inhibition, % at 10 µM. 3,300 tested, 43% active. AID 488960;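 active means fluorescence ratio falls more than 5 SD below the full-stimulation control mean, in both duplicate runs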;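 further: integrated fluorescence ratio of peak minus minimum over baseline after agonist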
TRPC6 act conf = confirmation of mouse TRPC6 activators | shares compounds with TRPC6 inh | HEK293-TRPC6 membrane potential dye fluorescence, FDSS | activation, % at 10 µM | 2,800 tested, 11% active;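 active means ratio signal rise beyond 5 SD above unstimulated control wells' mean, seen in both duplicate runs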;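 further: plate controls were buffer EC0 wells for no effect and acetylcholine ECmax response for full effect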
Starred values were filed as active, the others as inactive.

`CN1C=C/C(=C\c2cc[n+](C)c3ccccc23)c2ccccc21` gave TRPC4 agonist inactive, TRPC6 act inactive, TRPC4 inh inactive, TRPC6 inh -5.8*, TRPC4 potent inactive, HEK293 MPD ctr -265%*, HEK293 MPD ctr 2 inactive, TRPC4 ctr mod -27%*, TRPC4 ctr inh 2 32%*, TRPC6 inh conf inactive and TRPC6 act conf inactive.
`COCCOC1CCN(C(=O)C2CCC(=O)N(CCc3ccccc3)C2)CC1` (stereo not drawn) gave TRPC4 agonist inactive, TRPC6 act inactive, TRPC4 inh inactive, TRPC6 inh inactive and TRPC4 potent inactive.
For CCN(CCN(C)C)C(=O)c1ccc2c(c1NCCO)C(=O)c1ccccc1C2=O the results were TRPC4 agonist inactive, TRPC6 act inactive, TRPC4 inh inactive, TRPC6 inh -5.9*, TRPC4 potent inactive, HEK293 MPD ctr -168%*, HEK293 MPD ctr 2 inactive, TRPC4 ctr mod -34%*, TRPC4 ctr inh 2 49%*, TRPC6 inh conf 45%* and TRPC6 act conf inactive.
`N#Cc1cc2sc3nnc(-c4ccncc4)n3c2cc1C#N` gave TRPC4 agonist inactive, TRPC6 act inactive, TRPC4 inh inactive, TRPC6 inh -8.2*, TRPC4 potent inactive, HEK293 MPD ctr -368%*, HEK293 MPD ctr 2 86%*, TRPC4 ctr mod -68%*, TRPC4 ctr inh 2 82%*, TRPC6 inh conf 47%* and TRPC6 act conf inactive.
CCOCCCn1c(=NC(=O)c2cccs2)c(C#N)cc2c(=O)n3cccc(C)c3nc21 was read as TRPC4 agonist inactive, TRPC6 act inactive, TRPC4 inh inactive, TRPC6 inh inactive and TRPC4 potent inactive.
Screening Cc1cc(C)c2nc3sc(C(=O)N4CCOCC4)c(N)c3cc2c1 returned TRPC4 agonist inactive, TRPC6 act 23*, TRPC4 inh inactive, TRPC6 inh -5*, TRPC4 potent inactive, HEK293 MPD ctr 900%*, HEK293 MPD ctr 2 83%*, TRPC4 ctr mod 189%*, TRPC4 ctr inh 2 inactive, TRPC6 inh conf inactive and TRPC6 act conf 297%*.
`COc1ccc(-c2csc(N(CCCN(C)C)C(=O)c3ccc(F)cc3)n2)cc1` gave TRPC4 agonist inactive, TRPC6 act inactive, TRPC4 inh inactive, TRPC6 inh inactive and TRPC4 potent inactive.
COc1ccccc1Nc1ncnc2c1c(C)c(C)n2CCCN(C)C was read as TRPC4 agonist inactive, TRPC6 act inactive, TRPC4 inh inactive, TRPC6 inh -5.2*, TRPC4 potent inactive, HEK293 MPD ctr -101%*, HEK293 MPD ctr 2 inactive, TRPC4 ctr mod -23%*, TRPC4 ctr inh 2 74%*, TRPC6 inh conf 54%* and TRPC6 act conf inactive.
`CC1CCCC(C)N1C(=O)CSc1nnc(COc2ccc(F)cc2)o1` (stereo not drawn) gave TRPC4 agonist inactive, TRPC6 act inactive, TRPC4 inh inactive, TRPC6 inh inactive and TRPC4 potent inactive.
Screening CCOc1cccc2sc(N(CCCN(C)C)C(=O)c3ccc(S(=O)(=O)N(C)c4ccccc4)cc3)nc12 returned TRPC4 agonist inactive, TRPC6 act inactive, TRPC4 inh inactive, TRPC6 inh -6.6*, TRPC4 potent inactive, HEK293 MPD ctr inactive, HEK293 MPD ctr 2 inactive, TRPC4 ctr mod inactive, TRPC4 ctr inh 2 71%*, TRPC6 inh conf inactive and TRPC6 act conf inactive.
`COc1ccc(-n2c(-c3ccc(Br)cc3)c[n+]3c2SC(C)C3)cc1` (stereo not drawn) gave TRPC4 agonist inactive, TRPC6 act inactive, TRPC4 inh inactive, TRPC6 inh -5.9*, TRPC4 potent inactive, HEK293 MPD ctr -142%*, HEK293 MPD ctr 2 80%*, TRPC4 ctr mod -21%*, TRPC4 ctr inh 2 42%*, TRPC6 inh conf 48%* and TRPC6 act conf inactive.
Screening CCCCCCCn1c(=N)n(CC(=O)c2ccco2)c2ccccc21 returned TRPC4 agonist inactive, TRPC6 act inactive, TRPC4 inh inactive, TRPC6 inh -5.3*, TRPC4 potent inactive, HEK293 MPD ctr 94%*, HEK293 MPD ctr 2 inactive, TRPC4 ctr mod 16%*, TRPC4 ctr inh 2 78%*, TRPC6 inh conf 58%* and TRPC6 act conf inactive.
Screening CC(C)(C)c1ccc(OCCC(=O)OCC(=O)Nc2cccnc2Cl)cc1 returned TRPC4 agonist inactive, TRPC6 act inactive, TRPC4 inh inactive, TRPC6 inh inactive and TRPC4 potent inactive.
Screening CCc1nc2ccc(C)cc2c(C(=O)NC2CCCCC2C)c1C (stereo not drawn) returned TRPC4 agonist inactive, TRPC6 act 14*, TRPC4 inh inactive, TRPC6 inh inactive, TRPC4 potent inactive, HEK293 MPD ctr 426%*, HEK293 MPD ctr 2 inactive, TRPC4 ctr mod 102%*, TRPC4 ctr inh 2 31%*, TRPC6 inh conf inactive and TRPC6 act conf 148%*.
`COC(=O)c1cc2ccsc2n1Cc1cc(=O)n2ccccc2n1` gave TRPC4 agonist inactive, TRPC6 act inactive, TRPC4 inh inactive, TRPC6 inh -5.8*, TRPC4 potent inactive, HEK293 MPD ctr inactive, HEK293 MPD ctr 2 inactive, TRPC4 ctr mod 8.5%*, TRPC4 ctr inh 2 inactive, TRPC6 inh conf 56%* and TRPC6 act conf inactive.
For O=C(Nc1ccccc1-c1nnn(CC(=O)N2CCOCC2)n1)c1ccc(F)cc1 the results were TRPC4 agonist inactive, TRPC6 act inactive, TRPC4 inh inactive, TRPC6 inh inactive and TRPC4 potent inactive.
`CCCCN(CCCC)CCNC(=O)c1cn(CC)c2ccc(S(=O)(=O)N3CCCC3)cc2c1=O` gave TRPC4 agonist inactive, TRPC6 act inactive, TRPC4 inh inactive, TRPC6 inh -5*, TRPC4 potent inactive, HEK293 MPD ctr inactive, HEK293 MPD ctr 2 inactive, TRPC4 ctr mod inactive, TRPC4 ctr inh 2 50%*, TRPC6 inh conf inactive and TRPC6 act conf inactive.
Cn1nc(C(=O)N2CCOCC2)c([N+](=O)[O-])c1C(=O)N1CCOCC1 was read as TRPC4 agonist inactive, TRPC6 act inactive, TRPC4 inh inactive, TRPC6 inh inactive and TRPC4 potent inactive.

High-throughput results deposited in PubChem by Johns Hopkins Ion Channel Center.
